Measurements from ChEMBL document CHEMBL1123247, “Nucleoside conjugates. 7. Synthesis and antitumor activity of 1-beta-D-arabinofuranosylcytosine conjugates of ether lipids” (J Med Chem, 1986).

Tests used:
[1] = tested on: L1210; assay: Antitumor activity against ip implanted L1210 leukemia in mice expressed as active dose range (1-5qd treatment schedule) required to produce increase in life span by >25% was determined; Range is 10-80; type: functional, Mus musculus
How it was run: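 DBA/2J mice, groups of 6 (23-28 g), were inoculated ip with 1 × 10^6 L1210 cells on day 0. Dosing was ip from 24 h, in 0.9% NaCl with 0.5% Tween-80 (sonicated solution or suspension). Mice were observed daily until death or day 45. Median survival T/C followed NCI protocols, and ILS = (T/C − 1) × 100. Active range means doses giving ILS ≥25%; optimal dose means greatest ILS.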

[2] = tested on: L1210; assay: Antitumor activity was determined against the ic implanted L1210 lymphoid leukemia in mice by change in […] at 80 mg/kg (1-5qd treatment schedule) dosage; type: functional, Mus musculus
How it was run: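 DBA/2J mice, 6 per group (wt 26-32 g), inoculated ic with 1×10^5 L1210 cells on day 0. Dosing ip began 24 h after inoculation, with a sonicated solution or suspension in 0.9% NaCl containing 0.5% Tween-80, given over a range of doses. Animals were followed daily until death. Body weight change, median survival T/C, and %ILS = (T/C − 1) × 100 were computed from survivors per NCI protocols.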

[3] = tested on: L1210; assay: Antitumor activity was determined against the ic implanted L1210 lymphoid leukemia in mice by median survival time at 300 mg/kg (treatment of 1-5qd schedule) dosage; 16.0/7.0
[4] = tested on: L1210; assay: Antitumor activity was determined against the ip implanted L1210 leukemia in mice by percent increase in life span at 80 mg/kg (treatment of 1-5qd schedule) dosage; type: functional, Mus musculus; details: route intraperitoneal
How it was run: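 DBA/2J mice in groups of 6 (wt 23-28 g) were inoculated ip with 1×10^6 L1210 cells on day 0. Dosing was ip from 24 h, in 0.9% NaCl with 0.5% Tween-80 (conjugates sonicated), across a range of doses. Mice were observed daily until death or 45 days. Median T/C was computed from survivors per NCI protocols, and ILS = (T/C − 1)×100.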

[5] = tested on: L1210; assay: Antitumor activity was determined against the ip implanted L1210 leukemia in mice by range in survival days at 400 mg/kg (treatment of 1qd schedule) dosage; Range is 20-33; type: functional, Mus musculus; details: route intraperitoneal
How it was run: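 DBA/2J mice, 23-28 g, in groups of 6, were inoculated ip with 1×10^6 L1210 cells on day 0. Dosing was ip starting 24 h later on the stated daily schedules. Conjugates were given as sonicated solutions and reference prodrugs as suspensions in 0.9% NaCl with 0.5% Tween-80. Mice were observed daily until death or 45 days. Median survival T/C was calculated from survivors per NCI protocols.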

[6] = tested on: P388; assay: Antitumor activity was determined against the ip implanted P388 leukemia in mice by percent median survival rate (treated/control) at 133 mg/kg (treatment of 1,5,9qd schedule) dosage; Range is >45.0/11.0; details: route intraperitoneal
[7] = tested on: P388; assay: Antitumor activity was determined against the ip implanted P388 leukemia in mice by 45-day survivors in mice at 300 mg/kg (treatment of 1qd schedule) dosage; details: route intraperitoneal

`CCCCCCCCCCCCCCCC(=O)OC[C@H](COP(=O)(O)OP(=O)(O)OC[C@H]1O[C@@H](n2ccc(N)nc2=O)[C@@H](O)[C@@H]1O)OC(=O)CCCCCCCCCCCCCCC` showed an Active dose range [1] of 10 mg/kg/day and a Weight change [2] of -5.24 g mouse-1.

In the case of `Nc1ccn([C@@H]2O[C@H](CO)[C@@H](O)[C@@H]2O)c(=O)n1` [CYTARABINE], the median survival time [3] is reported as 16 days.

In the case of `CCCCCCCCCCCCCCCCOCC(COP(=O)(O)OP(=O)(O)OC[C@H]1O[C@@H](n2ccc(N)nc2=O)[C@@H](O)[C@@H]1O)OC(=O)CCCCCCCCCCCCCCC` (mixture of isomers), the ILS [4] is reported as 264, the Range [5] is reported as 20 and the T/C [6] is reported as >45%. For the same molecule, the Survivors [7] was 6.
